Reference: ChEMBL document CHEMBL1828518, “Arylazolylthioacetanilide. Part 8: Design, synthesis and biological evaluation of novel 2-(2-(2,4-dichlorophenyl)-2H-1,2,4-triazol-3-ylthio)-N-arylacetamides as potent HIV-1 inhibitors” (Eur J Med Chem, 2011)
Activity calls are given as the source filed them. No cut-off for these calls is given here.

Tests used:
[1] = tested on: Human immunodeficiency virus 1; test: Antiviral activity against HIV-1 3B harboring RT Y181C mutant infected in human MT4 cells assessed as inhibition of virus-induced syncytium formation after 5 days by MTT assay; type: functional, organism-based
How it was run: (§1)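 Exponentially growing MT-4 cells, pelleted and resuspended at 6 × 10⁵ cells/mL, were infected with virus stock at 100-300 CCID50. Test compounds were added at infection as serial fivefold dilutions, in triplicate wells. After 5 days, viability was read by MTT reduction at 540 and 690 nm using the median OD of three wells.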

[2] = tested on: Human immunodeficiency virus 1; test: Antiviral activity against HIV-1 3B harboring RT Y188L mutant infected in human MT4 cells assessed as inhibition of virus-induced syncytium formation after 5 days by MTT assay; type: functional, organism-based; how it was run: as §1
[3] = tested on: Human immunodeficiency virus 1; test: Antiviral activity against HIV-1 3B harboring RT F227L and V106A mutant infected in human MT4 cells assessed as inhibition of virus-induced syncytium formation after 5 days by MTT assay; type: functional, organism-based; how it was run: as §1
[4] = tested on: Human immunodeficiency virus 1; test: Antiviral activity against HIV-1 3B harboring RT K103N and Y181C mutant infected in human MT4 cells assessed as inhibition of virus-induced syncytium formation after 5 days by MTT assay; type: functional, organism-based; how it was run: as §1
[5] = tested on: Human immunodeficiency virus 1; test: Ratio of EC50 for HIV-1 3B harboring RT K103N mutant infected in human MT4 cells to EC50 for wild type HIV-1 3B infected in human MT4 cells; type: functional
How it was run: (§2)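 Fold resistance is the EC50 against the drug-resistant strain divided by the EC50 against wild-type HIV-1 IIIB. Both values come from the same MT-4 assay: 5-day infection, MTT viability read-out, and serial fivefold compound dilutions in triplicate wells.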

[6] = tested on: Human immunodeficiency virus 1; test: Ratio of EC50 for HIV-1 3B harboring RT E138K mutant infected in human MT4 cells to EC50 for wild type HIV-1 3B infected in human MT4 cells; type: functional; how it was run: as §2
[7] = tested on: Human immunodeficiency virus 1; test: Ratio of EC50 for HIV-1 3B harboring RT L100I mutant infected in human MT4 cells to EC50 for wild type HIV-1 3B infected in human MT4 cells; type: functional; how it was run: as §2
[8] = tested on: Human immunodeficiency virus 1; test: Antiviral activity against HIV-1 3B harboring RT E138K mutant infected in human MT4 cells assessed as inhibition of virus-induced syncytium formation after 5 days by MTT assay; type: functional, organism-based; settings: Human immunodeficiency virus 1, 3B, MT4, 120 h; how it was run: as §1
[9] = tested on: Human immunodeficiency virus 1; test: Antiviral activity against HIV-1 3B harboring RT K103N mutant infected in human MT4 cells assessed as inhibition of virus-induced syncytium formation after 5 days by MTT assay; type: functional, organism-based; settings: Human immunodeficiency virus 1, 3B, MT4, 120 h; how it was run: as §1
[10] = tested on: Human immunodeficiency virus 1; test: Antiviral activity against HIV-1 3B harboring RT L100I mutant infected in human MT4 cells assessed as inhibition of virus-induced syncytium formation after 5 days by MTT assay; type: functional, organism-based; settings: Human immunodeficiency virus 1, 3B, MT4, 120 h; how it was run: as §1
[11] = tested on: Human immunodeficiency virus 1; test: Antiviral activity against HIV-1 3B infected in human MT4 cells assessed as inhibition of virus-induced syncytium formation after 5 days by MTT assay; type: functional, organism-based; settings: Human immunodeficiency virus 1, 3B, MT4, 120 h
How it was run: (§3)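 MT-4 cells (exponentially growing, spun 5 min at 1000 rpm, resuspended at 6 × 10⁵ cells/mL) infected with HIV-1 IIIB or HIV-2 ROD at 100–300 CCID50. Compounds added at infection in triplicate wells as serial fivefold dilutions, with untreated infected and mock-infected controls. Viability read by MTT at 540 and 690 nm after 5 days, from the median OD of three wells.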

[12] = tested on: Human immunodeficiency virus 2; test: Antiviral activity against HIV-2 ROD infected in human MT4 cells assessed as inhibition of virus-induced syncytium formation after 5 days by MTT assay; type: functional, organism-based; settings: Human immunodeficiency virus 2, ISOLATE ROD, MT4, 120 h; how it was run: as §3
[13] = Cytotoxicity against human MT4 cells assessed as cell viability after 5 days by MTT assay; type: cell-based
How it was run: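 MT-4 cells at 6 × 10⁵ cells/mL, mock-infected with culture medium and run in parallel with the antiviral plates. Test compounds given as serial fivefold dilutions in triplicate wells. After 5 days viability read by MTT reduction to formazan at 540 and 690 nm, using the median OD of three wells.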

[14] = Selectivity index, ratio of CC50 for human MT4 cells to EC50 for HIV-1 3B infected in human MT4 cells; type: toxicity, cell-based; settings: uninfected and infected with HIV-1 3B, read-out: Ratio CC50/EC50
How it was run: (§4)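 Selectivity index calculated as CC50 divided by EC50. Both values come from MTT readings taken 5 days after infection, on mock-infected and virus-infected MT-4 cells run in parallel.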

[15] = Selectivity index, ratio of CC50 for human MT4 cells to EC50 for HIV-2 ROD infected in human MT4 cells; type: toxicity, cell-based; settings: uninfected and infected with HIV-2 ROD, read-out: Ratio CC50/EC50; how it was run: as §4

Cc1cc(C#N)cc(C)c1Oc1nc(Nc2ccc(C#N)cc2)nc(N)c1Br [ETRAVIRINE]
inhibition [1]: inactive
inhibition [2]: inactive
inhibition [3]: inactive
inhibition [4]: inactive
Ratio EC50 [5]: 0.62
Ratio EC50 [6]: 2.6
Ratio EC50 [7]: 1.54
EC50 [8]: 0.008 µM
EC50 [9]: 0.00184 µM
EC50 [10]: 0.0046 µM

Cc1cn([C@H]2C[C@H](N=[N+]=[N-])[C@@H](CO)O2)c(=O)[nH]c1=O [ZIDOVUDINE]
inhibition [1]: inactive
inhibition [2]: inactive
inhibition [3]: inactive
inhibition [4]: inactive
Ratio EC50 [5]: 0.71
Ratio EC50 [6]: 1.4
Ratio EC50 [7]: 0.32
EC50 [11]: 0.0076 µM
EC50 [12]: 0.0033 µM
CC50 at 120 h [13]: > 88.3 µM
selectivity ratio [14]: > 11600
selectivity ratio [15]: > 28300
EC50 [8]: 0.02 µM
EC50 [9]: 0.011 µM
EC50 [10]: 0.0049 µM

CC(C)Nc1cccnc1N1CCN(C(=O)c2cc3cc(NS(C)(=O)=O)ccc3[nH]2)CC1.CS(=O)(=O)O [DELAVIRDINE MESYLATE]
inhibition [1]: inactive
inhibition [2]: inactive
inhibition [3]: inactive
inhibition [4]: inactive
Ratio EC50 [5]: 52.8
Ratio EC50 [6]: 1.9
Ratio EC50 [7]: 68.3
EC50 [8]: 0.06 µM
EC50 [9]: 1.72 µM
EC50 [10]: 2.23 µM

O=C(CSc1ncnn1-c1ccc(Cl)cc1Cl)Nc1ccc(Cl)cc1Cl
EC50 [11]: 34.4 µM
EC50 [12]: > 172 µM
CC50 at 120 h [13]: 172 µM
selectivity ratio [14]: 5
selectivity ratio [15]: < 1

COC(=O)c1ccc(NC(=O)CSc2ncnn2-c2ccc(Cl)cc2Cl)cc1
EC50 [11]: > 26.3 µM
EC50 [12]: > 26.3 µM
CC50 at 120 h [13]: 26.3 µM
selectivity ratio [14]: < 1
selectivity ratio [15]: < 1

O=C(CSc1ncnn1-c1ccc(Cl)cc1Cl)Nc1ccccc1Cl
inhibition [1]: inactive
inhibition [2]: inactive
inhibition [3]: inactive
inhibition [4]: inactive
Ratio EC50 [5]: 2.8
Ratio EC50 [6]: 3.6
Ratio EC50 [7]: 3.7
EC50 [11]: 6.21 µM
EC50 [12]: > 29.1 µM
CC50 at 120 h [13]: 29.1 µM
selectivity ratio [14]: 5
selectivity ratio [15]: < 1
EC50 [8]: 20.9 µM
EC50 [9]: 16.1 µM
EC50 [10]: 21.4 µM

NS(=O)(=O)c1ccc(NC(=O)CSc2nnc(Br)n2-c2ccc(C3CC3)c3ccccc23)c(Cl)c1
EC50 ([4]; Human immunodeficiency virus 1, 3B, MT4, 120 h): 0.23 µM

O=c1[nH]cnc2c1ncn2[C@H]1CC[C@@H](CO)O1 [DIDANOSINE]
EC50 [11]: 8.86 µM
EC50 [12]: 16 µM
CC50 at 120 h [13]: > 211 µM
selectivity ratio [14]: > 24
selectivity ratio [15]: > 13

Nc1ccn([C@H]2CC[C@@H](CO)O2)c(=O)n1 [ZALCITABINE]
EC50 [11]: 0.75 µM
EC50 [12]: 0.88 µM
CC50 at 120 h [13]: > 94 µM
selectivity ratio [14]: > 127
selectivity ratio [15]: > 108

O=C1Nc2ccc(Cl)cc2[C@@](C#CC2CC2)(C(F)(F)F)O1 [EFAVIRENZ]
inhibition [1]: inactive
inhibition [2]: inactive
inhibition [3]: inactive
inhibition [4]: inactive
EC50 [8]: 0.0055 µM
EC50 [9]: 0.108 µM
EC50 [10]: 0.054 µM

O=C(CSc1ncnn1-c1ccc(Cl)cc1Cl)Nc1cccnc1Cl
inhibition [1]: inactive
inhibition [2]: inactive
inhibition [3]: inactive
inhibition [4]: inactive
Ratio EC50 [5]: 2.8
Ratio EC50 [6]: 4.3
Ratio EC50 [7]: 4.4
EC50 [11]: 4.99 µM
EC50 [12]: > 98.5 µM
CC50 at 120 h [13]: 98.5 µM
selectivity ratio [14]: 20
selectivity ratio [15]: < 1
EC50 [8]: 6.79 µM
EC50 [9]: 10.5 µM
EC50 [10]: 15.4 µM

CCOC(=O)c1ccc(NC(=O)CSc2ncnn2-c2ccc(Cl)cc2Cl)cc1
EC50 [11]: > 22.8 µM
EC50 [12]: > 22.8 µM
CC50 at 120 h [13]: 22.8 µM
selectivity ratio [14]: < 1
selectivity ratio [15]: < 1

Cc1ccccc1NC(=O)CSc1ncnn1-c1ccc(Cl)cc1Cl
EC50 [11]: 32.4 µM
EC50 [12]: > 106 µM
CC50 at 120 h [13]: 106 µM
selectivity ratio [14]: 3
selectivity ratio [15]: < 1

Cc1ccnc2c1NC(=O)c1cccnc1N2C1CC1 [NEVIRAPINE]
inhibition [1]: inactive
inhibition [2]: inactive
inhibition [3]: inactive
inhibition [4]: inactive
EC50 [11]: 0.19 µM
EC50 [12]: > 15 µM
CC50 at 120 h [13]: > 15 µM
EC50 [8]: 0.18 µM
EC50 [9]: 7.25 µM
EC50 [10]: 1.92 µM

O=C(CSc1ncnn1-c1ccc(Cl)cc1Cl)Nc1ccc(Cl)cc1Br
EC50 [11]: > 189 µM
EC50 [12]: > 189 µM
CC50 at 120 h [13]: 189 µM
selectivity ratio [14]: < 1
selectivity ratio [15]: < 1

Cc1ccc(NC(=O)CSc2ncnn2-c2ccc(Cl)cc2Cl)c([N+](=O)[O-])c1
EC50 [11]: > 285 µM
EC50 [12]: > 285 µM
CC50 at 120 h [13]: > 285 µM

Cc1ccc(NC(=O)CSc2ncnn2-c2ccc(Cl)cc2Cl)c(Br)c1
EC50 [11]: > 184 µM
EC50 [12]: > 184 µM
CC50 at 120 h [13]: > 184 µM

O=C(CSc1ncnn1-c1ccc(Cl)cc1Cl)Nc1ccccc1F
EC50 [11]: > 38.4 µM
EC50 [12]: > 38.4 µM
CC50 at 120 h [13]: 38.4 µM
selectivity ratio [14]: < 1
selectivity ratio [15]: < 1

CC(=O)c1ccc(NC(=O)CSc2ncnn2-c2ccc(Cl)cc2Cl)c(Br)c1
EC50 [11]: > 114 µM
EC50 [12]: > 114 µM
CC50 at 120 h [13]: 114 µM
selectivity ratio [14]: < 1
selectivity ratio [15]: < 1
